Entries after “also recorded” stand apart in the source; their conditions may differ. Like-named read-outs stand apart in the source and are kept apart here.
Legend:
Plasma pharmacokinetics = type: in vivo, human; conditions: for AUC / Cmax / half-life / Tmax: human, oral; for Cmax: Mean Cmax
[1] = system: patients from the United States / Western patients; conditions: cited from earlier work
[2] = system: East Asian patients with advanced nonhematologic malignancies; test: Dose-limiting toxicities and MTD/RP2D determination; type: in vivo, human
Outline: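 Standard 3 + 3 escalation with planned levels of 2 and 4 mg once daily and 20 and 30 mg once weekly, oral, in 28-day cycles; intermediate doses and expansion to 12 patients were permitted. DLTs were assessed in cycle 1 and covered grade ≥ 3 nonhematologic toxicity (with specified exceptions), defined hematologic events, and < 75% of planned doses given. Evaluable patients received ≥ 75% of planned doses (21 once daily, three once weekly).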

[3] = system: nonhematologic malignancies/solid tumors, endometrial cancer; conditions: phase 2 study in endometrial cancer; single-agent 30 mg QW; cited from earlier work

CC(C)n1nc(-c2ccc3oc(N)nc3c2)c2c(N)ncnc21 [sapanisertib]
Accumulation in plasma (Plasma pharmacokinetics; QD or QW, any dose level): did not accumulate in plasma to any appreciable extent
Dose dependence of plasma exposure (AUC and Cmax) (Plasma pharmacokinetics; across all doses): increased linearly across all doses; also recorded: generally linear, dose-dependent
Time at which peak plasma concentrations were achieved post-dose (Plasma pharmacokinetics; cycle 1 day 1, single dose, both QD and QW arm): 0.5 to 2.0 h
Geometric mean accumulation ratio of AUC168 (Plasma pharmacokinetics; cycle 1 day 15, 20 mg QW): 1.14
Geometric mean accumulation ratio of Cmax (Plasma pharmacokinetics; cycle 1 day 15, 20 mg QW): 0.72
Geometric mean accumulation ratio of AUC168 (Plasma pharmacokinetics; cycle 1 day 15, 30 mg QW): 1.47
Geometric mean accumulation ratio of Cmax (Plasma pharmacokinetics; cycle 1 day 15, 30 mg QW): 1.36
Time at which peak plasma concentrations were achieved post-dose (Plasma pharmacokinetics; cycle 1 day 15, QD arm): 0.5 to 3.0 h
Time at which peak plasma concentrations were achieved post-dose (Plasma pharmacokinetics; cycle 1 day 15, QW arm): 0.5 to 4.1 h
Geometric mean accumulation ratio of Cmax (Plasma pharmacokinetics; cycle 1 day 15, across all QD dose levels): 0.93–1.30
AUC (Plasma pharmacokinetics; plasma, Mean AUC24, cycle 1 day 15, QD dosing): 237 to 366 ng·h/mL
AUC (Plasma pharmacokinetics; plasma, Mean AUC from 0–24 h (AUC24), cycle 1 day 1, across QD doses): 138 to 315 ng·h/mL
Cmax (Plasma pharmacokinetics; plasma, cycle 1 day 1, across all QD doses): 23.9 to 56.9 ng/mL
Cmax (Plasma pharmacokinetics; plasma, cycle 1 day 15, across all QD doses): 33.4 to 57.2 ng/mL
half-life (Plasma pharmacokinetics; plasma, Mean plasma elimination half-life, cycle 1 day 1, across all QD doses): 6 to 6.8 h
half-life (Plasma pharmacokinetics; plasma, Mean plasma elimination half-life, cycle 1 day 15, across all QD doses): 5.24 to 9.2 h
Tmax (Plasma pharmacokinetics; plasma, Median Tmax, cycle 1 day 1, across all QD doses): 0.5 to 1 h
Tmax (Plasma pharmacokinetics; plasma, Median Tmax, cycle 1 day 15, across all QD doses): 1 to 1.5 h
half-life (Plasma pharmacokinetics; plasma, T1/2, overall, as summarised in the abstract): 5.9 to 7.6 h
Tmax (Plasma pharmacokinetics; plasma, Tmax, across all doses in both arms): 0.5 to 2.6 h
Cmax, mean (sd) (Plasma pharmacokinetics; plasma, cycle 1 day 15, QW dose escalation 20 mg, n 3): 207.5 ng/mL
Incidence of stomatitis ([1]; 20 or 30 mg QW): 10%
Incidence of stomatitis ([1]; sapanisertib 2–7 mg QD): 35%
Incidence of stomatitis ([1]; sapanisertib 3 or 4 mg QD): 18%
Incidence of stomatitis ([1]; sapanisertib 7–40 mg QW): 30%
DLT of grade 3 stomatitis ([2]; 4 mg QD cohort): 2 n
Dose-limiting toxicities (patients experiencing DLTs) ([2]; 4 mg QD cohort, cycle 1): three
DLTs ([2]; 20 mg QW dose level): no patients experienced DLTs
DLTs ([2]; 30 mg QW dose level): no patients experienced DLTs
Maximum tolerated dose (MTD) ([2]; QD dosing, East Asian patients): 3 mg
Recommended phase 2 dose (RP2D) ([2]; QD dosing, East Asian patients): 3 mg
Recommended phase 2 dose (RP2D) ([2]; QW dosing, East Asian patients): 30 mg
Pre-defined futility threshold [3]: did not meet a pre-defined futility threshold

Reference: paper PMC8994735 (Targeted Oncology, 2021)
